For five molecules, inhibition results are on record in ChEMBL document CHEMBL2424622, “Development of amino-pyrimidine inhibitors of c-Jun N-terminal kinase (JNK): kinase profiling guided optimization of a 1,2,3-benzotriazole lead” (Bioorg Med Chem Lett, 2013).

One assay concerns the target LIM domain kinase 2 (Homo sapiens, UniProt P53671). Put plainly: Competitive binding affinity to LIMK2 (unknown origin) at 10 uM in presence of ATP relative to control. Summed up:
(§1)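 In vitro ATP-site competition binding assay, part of profiling against a diverse panel of 128 kinases. Each compound was tested at a single concentration of 10 µM. Kinome selectivity was summarized as S15 selectivity scores.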

Assay [1] deals with Mitogen-activated protein kinase 3 (Homo sapiens, UniProt P27361). Put plainly: Competitive binding affinity to ERK1 (unknown origin) at 10 uM in presence of ATP relative to control. Summed up: as §1
Assay [2] addresses Cyclin-dependent kinase 11B (Homo sapiens, UniProt P21127). The assay is described as follows: Competitive binding affinity to CDC2L1 (unknown origin) at 10 uM in presence of ATP relative to control. Summed up:
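In vitro ATP-site competition binding format, run as one member of a diverse 128-kinase profiling panel. Each compound was tested at a single concentration across the whole panel.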

Assay [3] deals with Serine/threonine-protein kinase 32B (Homo sapiens) (UniProt Q9NY57). The assay is described as follows: Competitive binding affinity to YANK2 (unknown origin) at 10 uM in presence of ATP relative to control.
Assay [4] has as its target Casein kinase I isoform gamma-3 (Homo sapiens) (UniProt Q9Y6M4). The assay is described as follows: Competitive binding affinity to CSNK1G3 (unknown origin) at 10 uM in presence of ATP relative to control.
Assay [5] has as its target T1, Ephrin type-A receptor 1 (Homo sapiens) (UniProt P21709).
T1 sequence (whole entry): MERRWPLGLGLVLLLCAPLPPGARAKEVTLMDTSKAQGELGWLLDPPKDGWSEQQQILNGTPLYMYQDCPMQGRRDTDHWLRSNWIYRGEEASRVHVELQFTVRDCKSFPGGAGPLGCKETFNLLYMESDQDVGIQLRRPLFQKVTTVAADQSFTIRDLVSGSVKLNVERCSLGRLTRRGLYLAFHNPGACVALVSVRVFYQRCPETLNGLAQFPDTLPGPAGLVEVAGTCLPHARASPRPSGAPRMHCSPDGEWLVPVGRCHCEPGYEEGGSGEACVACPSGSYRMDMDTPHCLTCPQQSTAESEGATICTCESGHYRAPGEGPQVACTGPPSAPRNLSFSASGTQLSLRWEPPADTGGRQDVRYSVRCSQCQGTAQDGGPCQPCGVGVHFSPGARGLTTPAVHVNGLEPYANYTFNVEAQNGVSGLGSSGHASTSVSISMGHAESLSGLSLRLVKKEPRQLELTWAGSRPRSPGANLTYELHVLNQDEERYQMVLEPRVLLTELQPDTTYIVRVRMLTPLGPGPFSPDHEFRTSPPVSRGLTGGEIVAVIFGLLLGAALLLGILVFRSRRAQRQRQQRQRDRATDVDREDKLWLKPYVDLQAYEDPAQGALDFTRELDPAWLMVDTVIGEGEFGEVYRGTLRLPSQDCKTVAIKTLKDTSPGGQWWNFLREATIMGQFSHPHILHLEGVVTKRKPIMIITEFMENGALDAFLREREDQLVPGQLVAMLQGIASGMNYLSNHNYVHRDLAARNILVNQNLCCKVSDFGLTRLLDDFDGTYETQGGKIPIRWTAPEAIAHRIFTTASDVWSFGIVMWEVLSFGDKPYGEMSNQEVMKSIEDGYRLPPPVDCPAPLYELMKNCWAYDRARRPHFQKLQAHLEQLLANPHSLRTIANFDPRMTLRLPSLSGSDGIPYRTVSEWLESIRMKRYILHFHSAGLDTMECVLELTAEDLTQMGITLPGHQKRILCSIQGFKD
Put plainly: Competitive binding affinity to EPHA1 (unknown origin) at 10 uM in presence of ATP relative to control. Summed up:
as §1

For assay [6], the target named is T2, MAP/microtubule affinity-regulating kinase 4 (Homo sapiens) (UniProt Q96L34).
T2 sequence (whole entry): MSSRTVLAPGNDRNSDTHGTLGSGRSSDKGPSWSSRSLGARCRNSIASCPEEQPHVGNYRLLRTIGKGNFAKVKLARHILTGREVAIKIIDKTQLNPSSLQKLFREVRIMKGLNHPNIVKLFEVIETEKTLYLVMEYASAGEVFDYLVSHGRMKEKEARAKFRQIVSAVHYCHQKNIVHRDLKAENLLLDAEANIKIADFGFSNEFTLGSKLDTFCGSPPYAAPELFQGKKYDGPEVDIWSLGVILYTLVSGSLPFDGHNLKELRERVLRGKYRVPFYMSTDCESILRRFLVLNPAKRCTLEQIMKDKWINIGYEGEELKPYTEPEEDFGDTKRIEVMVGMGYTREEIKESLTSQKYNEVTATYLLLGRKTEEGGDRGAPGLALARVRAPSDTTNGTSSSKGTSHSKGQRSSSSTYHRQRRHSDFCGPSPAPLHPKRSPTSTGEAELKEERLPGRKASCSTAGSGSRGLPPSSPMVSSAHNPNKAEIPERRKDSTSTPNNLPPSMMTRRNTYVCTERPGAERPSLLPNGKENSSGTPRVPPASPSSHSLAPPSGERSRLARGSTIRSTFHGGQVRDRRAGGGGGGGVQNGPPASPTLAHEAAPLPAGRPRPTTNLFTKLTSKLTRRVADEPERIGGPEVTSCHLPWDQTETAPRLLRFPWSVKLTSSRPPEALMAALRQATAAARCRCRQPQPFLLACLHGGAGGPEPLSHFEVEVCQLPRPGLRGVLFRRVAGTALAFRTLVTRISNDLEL
Put plainly: Competitive binding affinity to MARK4 (unknown origin) at 10 uM in presence of ATP relative to control. Summed up:
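In vitro ATP-site competition binding assay across a diverse panel of 128 kinases, with compound tested at a single concentration. Kinase selectivity scores (S15) were calculated from the panel profiles.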

Assay [7] deals with Mitogen-activated protein kinase kinase kinase 10 (Homo sapiens) (UniProt Q02779). The assay is described as follows: Competitive binding affinity to MLK2 (unknown origin) at 10 uM in presence of ATP relative to control.
Assay [8] deals with Dual specificity tyrosine-phosphorylation-regulated kinase 1B (Homo sapiens) (UniProt Q9Y463). The assay is described as follows: Competitive binding affinity to DYRK1B (unknown origin) at 10 uM in presence of ATP relative to control.

A value given as a limit tells only on which side of the number the result lay.

Sequence of LIM domain kinase 2 (P53671 whole entry, looked up, the tested form may be a part): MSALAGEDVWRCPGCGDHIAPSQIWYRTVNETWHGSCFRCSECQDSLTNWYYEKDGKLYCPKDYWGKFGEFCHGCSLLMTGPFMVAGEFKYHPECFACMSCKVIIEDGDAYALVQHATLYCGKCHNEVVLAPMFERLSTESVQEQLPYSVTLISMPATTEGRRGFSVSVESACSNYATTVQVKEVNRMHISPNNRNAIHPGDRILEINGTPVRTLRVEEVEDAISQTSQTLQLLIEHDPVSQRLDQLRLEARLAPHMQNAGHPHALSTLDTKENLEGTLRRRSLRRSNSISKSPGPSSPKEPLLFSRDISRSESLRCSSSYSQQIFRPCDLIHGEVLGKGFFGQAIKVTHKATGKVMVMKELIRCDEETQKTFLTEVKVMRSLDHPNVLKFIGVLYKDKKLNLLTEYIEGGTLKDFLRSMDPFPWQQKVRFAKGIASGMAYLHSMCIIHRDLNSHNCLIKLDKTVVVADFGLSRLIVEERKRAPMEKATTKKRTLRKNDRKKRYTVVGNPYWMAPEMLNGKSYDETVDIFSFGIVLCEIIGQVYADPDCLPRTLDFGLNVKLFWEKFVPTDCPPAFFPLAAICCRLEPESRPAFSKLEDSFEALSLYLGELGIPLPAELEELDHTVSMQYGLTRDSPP
Sequence of Casein kinase I isoform gamma-3 (Homo sapiens) (Q9Y6M4 whole entry, looked up, canonical isoform): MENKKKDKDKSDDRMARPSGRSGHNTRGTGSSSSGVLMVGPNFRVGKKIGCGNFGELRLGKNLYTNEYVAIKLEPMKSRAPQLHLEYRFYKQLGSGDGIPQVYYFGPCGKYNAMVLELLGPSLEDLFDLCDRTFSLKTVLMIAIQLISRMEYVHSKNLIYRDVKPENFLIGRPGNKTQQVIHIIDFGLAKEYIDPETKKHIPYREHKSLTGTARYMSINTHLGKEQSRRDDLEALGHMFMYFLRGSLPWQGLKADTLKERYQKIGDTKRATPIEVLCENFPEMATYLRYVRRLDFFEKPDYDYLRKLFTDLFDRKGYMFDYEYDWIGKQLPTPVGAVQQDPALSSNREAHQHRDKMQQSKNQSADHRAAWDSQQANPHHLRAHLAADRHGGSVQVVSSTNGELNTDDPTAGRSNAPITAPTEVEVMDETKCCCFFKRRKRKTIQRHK
Sequence of Mitogen-activated protein kinase 3 (P27361 whole entry): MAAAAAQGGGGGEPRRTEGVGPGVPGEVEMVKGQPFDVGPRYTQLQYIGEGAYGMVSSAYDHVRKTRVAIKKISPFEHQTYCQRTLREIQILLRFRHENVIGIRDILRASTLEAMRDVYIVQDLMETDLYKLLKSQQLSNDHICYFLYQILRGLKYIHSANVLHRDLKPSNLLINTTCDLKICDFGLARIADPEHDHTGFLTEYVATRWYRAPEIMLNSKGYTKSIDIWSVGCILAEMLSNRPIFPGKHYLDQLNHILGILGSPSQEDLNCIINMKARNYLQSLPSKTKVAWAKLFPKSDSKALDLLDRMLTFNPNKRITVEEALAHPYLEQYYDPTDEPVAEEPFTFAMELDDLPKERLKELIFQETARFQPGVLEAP
Sequence of Mitogen-activated protein kinase kinase kinase 10 (Homo sapiens) (Q02779 whole entry, looked up): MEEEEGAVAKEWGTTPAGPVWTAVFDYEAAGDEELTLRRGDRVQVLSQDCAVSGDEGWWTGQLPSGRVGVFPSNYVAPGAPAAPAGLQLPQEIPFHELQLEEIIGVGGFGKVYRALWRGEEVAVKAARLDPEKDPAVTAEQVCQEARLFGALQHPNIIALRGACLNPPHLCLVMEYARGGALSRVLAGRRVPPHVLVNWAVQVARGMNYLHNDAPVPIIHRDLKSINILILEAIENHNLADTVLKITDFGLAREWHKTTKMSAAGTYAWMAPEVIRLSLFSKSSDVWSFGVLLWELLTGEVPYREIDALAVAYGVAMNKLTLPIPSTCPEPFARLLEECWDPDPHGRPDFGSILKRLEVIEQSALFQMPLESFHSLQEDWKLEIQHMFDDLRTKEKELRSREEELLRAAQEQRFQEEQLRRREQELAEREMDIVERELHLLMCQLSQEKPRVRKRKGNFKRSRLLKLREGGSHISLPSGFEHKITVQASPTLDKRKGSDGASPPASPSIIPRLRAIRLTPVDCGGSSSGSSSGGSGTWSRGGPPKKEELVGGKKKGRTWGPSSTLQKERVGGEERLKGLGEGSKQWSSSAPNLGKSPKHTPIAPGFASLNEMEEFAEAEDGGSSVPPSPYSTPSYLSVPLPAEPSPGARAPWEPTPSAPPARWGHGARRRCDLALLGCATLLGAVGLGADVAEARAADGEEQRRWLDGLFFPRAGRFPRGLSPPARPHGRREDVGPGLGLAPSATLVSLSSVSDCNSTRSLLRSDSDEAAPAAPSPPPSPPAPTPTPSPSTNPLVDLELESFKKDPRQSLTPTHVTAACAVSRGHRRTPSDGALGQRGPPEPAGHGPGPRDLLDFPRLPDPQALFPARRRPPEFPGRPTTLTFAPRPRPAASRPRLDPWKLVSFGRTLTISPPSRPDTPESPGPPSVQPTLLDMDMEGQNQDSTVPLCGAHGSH
Sequence of Cyclin-dependent kinase 11B (P21127 whole entry): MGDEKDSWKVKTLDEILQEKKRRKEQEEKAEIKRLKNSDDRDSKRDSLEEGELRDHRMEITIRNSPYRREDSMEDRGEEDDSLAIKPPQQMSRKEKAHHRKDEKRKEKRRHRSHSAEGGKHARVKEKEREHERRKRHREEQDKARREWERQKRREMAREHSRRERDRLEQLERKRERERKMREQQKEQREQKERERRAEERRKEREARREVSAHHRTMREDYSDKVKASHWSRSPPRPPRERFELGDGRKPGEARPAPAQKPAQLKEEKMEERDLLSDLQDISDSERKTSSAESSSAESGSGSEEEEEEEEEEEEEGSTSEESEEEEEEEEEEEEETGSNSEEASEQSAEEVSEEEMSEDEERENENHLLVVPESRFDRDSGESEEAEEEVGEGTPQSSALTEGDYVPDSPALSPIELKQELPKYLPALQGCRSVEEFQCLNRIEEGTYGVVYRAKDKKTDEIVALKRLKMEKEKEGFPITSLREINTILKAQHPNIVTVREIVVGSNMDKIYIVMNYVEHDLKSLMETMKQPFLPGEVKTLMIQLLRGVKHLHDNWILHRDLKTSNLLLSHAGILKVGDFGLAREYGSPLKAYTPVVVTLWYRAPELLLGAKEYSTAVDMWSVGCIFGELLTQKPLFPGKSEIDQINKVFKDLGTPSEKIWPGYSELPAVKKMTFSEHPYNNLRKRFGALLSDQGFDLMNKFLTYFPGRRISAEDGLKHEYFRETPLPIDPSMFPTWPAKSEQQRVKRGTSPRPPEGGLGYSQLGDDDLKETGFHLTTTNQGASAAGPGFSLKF
Sequence of Serine/threonine-protein kinase 32B (Homo sapiens) (Q9NY57 whole entry, canonical isoform): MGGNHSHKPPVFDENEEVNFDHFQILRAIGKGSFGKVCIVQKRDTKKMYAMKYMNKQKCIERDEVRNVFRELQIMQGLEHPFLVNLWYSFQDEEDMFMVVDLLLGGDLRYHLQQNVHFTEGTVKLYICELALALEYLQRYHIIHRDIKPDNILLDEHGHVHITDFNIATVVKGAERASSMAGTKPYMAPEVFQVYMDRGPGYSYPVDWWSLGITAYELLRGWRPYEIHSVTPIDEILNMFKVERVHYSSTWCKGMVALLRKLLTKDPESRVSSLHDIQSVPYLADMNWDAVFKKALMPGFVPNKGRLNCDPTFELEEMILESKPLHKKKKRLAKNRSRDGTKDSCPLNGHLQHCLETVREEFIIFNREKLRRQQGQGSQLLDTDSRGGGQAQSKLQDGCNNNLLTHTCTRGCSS
Sequence of Dual specificity tyrosine-phosphorylation-regulated kinase 1B (Homo sapiens) (Q9Y463 whole entry, looked up): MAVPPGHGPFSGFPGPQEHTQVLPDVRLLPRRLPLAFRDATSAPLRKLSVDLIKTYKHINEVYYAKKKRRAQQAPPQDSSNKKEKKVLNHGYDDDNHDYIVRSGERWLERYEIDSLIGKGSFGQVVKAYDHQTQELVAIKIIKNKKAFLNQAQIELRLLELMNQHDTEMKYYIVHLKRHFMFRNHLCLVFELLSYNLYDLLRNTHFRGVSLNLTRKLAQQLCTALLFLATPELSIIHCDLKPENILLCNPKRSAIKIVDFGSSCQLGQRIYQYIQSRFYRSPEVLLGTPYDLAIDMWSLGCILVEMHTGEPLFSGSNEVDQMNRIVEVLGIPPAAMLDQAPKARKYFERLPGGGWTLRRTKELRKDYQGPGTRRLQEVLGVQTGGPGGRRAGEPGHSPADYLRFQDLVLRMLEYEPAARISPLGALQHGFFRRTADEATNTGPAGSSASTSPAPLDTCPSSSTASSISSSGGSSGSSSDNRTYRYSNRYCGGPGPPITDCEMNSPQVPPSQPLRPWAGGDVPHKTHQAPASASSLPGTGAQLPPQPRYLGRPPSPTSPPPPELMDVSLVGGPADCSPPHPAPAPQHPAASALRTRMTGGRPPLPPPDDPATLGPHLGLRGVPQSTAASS

As a reminder, the inhibition is the change of the read-out against control, counted positive when it falls. Turning to `CS(=O)(=O)CCCOc1cccc2c1ccn2-c1ccnc(N[C@H]2CC[C@H](C(=O)N3CCC(O)CC3)CC2)n1`, the inhibition (at LIM domain kinase 2; in [1]; in assay [2]) was over 85% throughout.

As for `O[C@H]1CC[C@H](Nc2nccc(-n3ccc4ccccc43)n2)CC1`, the inhibition in [3] is under 50%; at LIM domain kinase 2, 81%; in assay [4], under 50%; in assay [1], under 50%; in assay [2], 97%; in [5], under 50%. Moreover, the inhibition in assay [6] is under 50%; in [7], under 50%; in assay [8], 100%.

For the molecule `O[C@H]1CC[C@H](Nc2nccc(-n3ncc4ccccc43)n2)CC1`, the inhibition in [3] is under 50%; on LIM domain kinase 2 it was 76%; in [4], under 50%; in assay [1], under 50%; in [2], 97%; in assay [5], under 50%. Moreover, the inhibition in assay [6] was under 50%; in [7], under 50%; in assay [8], 99%.

Take `O[C@H]1CC[C@H](Nc2nccc(-c3n[nH]c4ccccc34)n2)CC1`: the inhibition was under 50% in assay [3]; 100% at LIM domain kinase 2; 80% in assay [1]; under 50% in assay [5]; 67% in assay [6].

As for `O[C@H]1CC[C@H](Nc2nccc(-n3nnc4ccccc43)n2)CC1`, the inhibition is under 50% in [3]; 78% on LIM domain kinase 2; 96% in assay [4]; under 50% in assay [1]; 100% in assay [2]; under 50% in [5]. Further, the inhibition in [6] is under 50%; in [7] it was under 50%; in assay [8], 100%.
